ChEMBL document CHEMBL1140908, “New insights into the design of inhibitors of human S-adenosylmethionine decarboxylase: studies of adenine C8 substitution in structural analogues of S-adenosylmethionine” (J Med Chem, 2009)

Key:
[1] = target: T1, S-adenosylmethionine decarboxylase proenzyme (Homo sapiens) (UniProt P17707); test: Inhibition of human C-terminal His-tagged AdoMetDC assessed as release of 14CO2 from S-adenosyl-L-[carboxy-14C]methionine at 100 uM
T1 sequence (whole entry): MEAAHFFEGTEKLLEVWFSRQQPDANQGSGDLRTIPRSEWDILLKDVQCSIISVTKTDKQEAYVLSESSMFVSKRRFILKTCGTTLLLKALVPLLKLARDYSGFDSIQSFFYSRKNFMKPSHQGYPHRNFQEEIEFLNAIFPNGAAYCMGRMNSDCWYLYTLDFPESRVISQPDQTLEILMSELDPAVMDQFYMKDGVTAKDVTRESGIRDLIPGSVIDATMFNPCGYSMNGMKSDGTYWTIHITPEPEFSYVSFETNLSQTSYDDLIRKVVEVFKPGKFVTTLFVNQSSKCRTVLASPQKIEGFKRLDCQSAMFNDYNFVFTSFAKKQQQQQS

[2] = target: T2, S-adenosylmethionine decarboxylase proenzyme (Homo sapiens, UniProt P17707); test: Inhibition of human C-terminal His-tagged AdoMetDC assessed as release of 14CO2 from S-adenosyl-L-[carboxy-14C]methionine
T2 sequence (P17707 whole entry): T1 sequence (whole entry)
Method in brief: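 Enzyme: human AdoMetDC from a pQE30 plasmid with the (H)6 tag at the C-terminus in place of the terminal -QQQQQS. Expressed in E. coli JM109 with IPTG induction overnight at 15 °C, then purified on Talon resin and Sephadex G-75 in putrescine-containing buffer. Assay used 1 nM enzyme, no inhibitor plus at least five inhibitor concentrations. IC50 came from curve fits of concentration versus % inhibition.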

Row | SMILES | inhibition [1] [%] | IC50 [2] [nM]
1 | CNCCNC[C@H]1O[C@@H](n2cnc3c(N)ncnc32)[C@H](O)[C@@H]1O | < 5 | 
2 | CNCCNC[C@H]1O[C@@H](n2c(C)nc3c(N)ncnc32)[C@H](O)[C@@H]1O | < 5 | 
3 | CNc1nc2c(N)ncnc2n1[C@@H]1O[C@H](CN(C)CCCCON)[C@@H](O)[C@H]1O |  | 49
4 | CNCCCNC[C@H]1O[C@@H](n2c(NC)nc3c(N)ncnc32)[C@H](O)[C@@H]1O | < 5 | 
5 | CN(CCNC(=N)N)C[C@H]1O[C@@H](n2cnc3c(N)ncnc32)[C@H](O)[C@@H]1O | < 5 | 
6 | Cc1nc2c(N)ncnc2n1[C@@H]1O[C@H](C[S+](C)C)[C@@H](O)[C@H]1O |  | 3000

More lines, main results first:

Row | inhibition [1] [%] | SMILES | IC50 [2] [nM]
7 | < 5 | Cc1nc2c(N)ncnc2n1[C@@H]1O[C@H](CN(C)CC(N)=O)[C@@H](O)[C@H]1O | 
8 | < 5 | CNCCCNC[C@H]1O[C@@H](n2c(-c3ccccc3)nc3c(N)ncnc32)[C@H](O)[C@@H]1O | 
9 | < 5 | CN(CCCCON)C[C@H]1O[C@@H](n2c(-c3ccccc3)nc3c(N)ncnc32)[C@H](O)[C@@H]1O | 
10 | < 5 | CN(CCN)C[C@H]1O[C@@H](n2cnc3c(N)ncnc32)[C@H](O)[C@@H]1O | 
11 | < 5 | CN(CCON)C[C@H]1O[C@@H](n2c(-c3ccccc3)nc3c(N)ncnc32)[C@H](O)[C@@H]1O | 
12 | < 5 | CN(CCCN)C[C@H]1O[C@@H](n2c(-c3ccccc3)nc3c(N)ncnc32)[C@H](O)[C@@H]1O | 
